Screening data (PubChem)
T cell HTS – modulates CD8 T cell binding to vesicles; 2C CD8+ T cell-vesicle binding, flow cytometry; hits give low values; response (vesicle binding), % at 7 µM; 330,000 tested, 0.068% active;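 active means response, share of CD8 T cells binding vesicles, and their 90th percentile fluorescence all below set limits, cut at about 80% in these data, passing the limit was not always enough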;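 further: values below 100% mean blocked vesicle binding to the CD8+ T cells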
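incubation = binding step 1.5 h, 37 °C, antibody labelling 20 min, ice | test system = 2C mouse CD8+ T cells | read-out basis = percent CD8+ FL2 mean versus row control | controls = Peptide-free naked vesicles (low) and QL9 vesicles with 0.7% DMSO vehicle (high) | detection = flow cytometry of vesicle-bound cells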
ALR H2O2 inh – human ALR oxidase inhibition via reduced H2O2. purified ALR, DTT oxidation, H2O2 HRP-luminol luminescence. inhibition, % (no concentration beside the values). 290,000 tested, 3.8% active. AID 485317;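 active means mean replicate inhibition above about 79%, with every replicate also reaching it, limit read from the data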
Target sequence (P55789 whole entry, looked up): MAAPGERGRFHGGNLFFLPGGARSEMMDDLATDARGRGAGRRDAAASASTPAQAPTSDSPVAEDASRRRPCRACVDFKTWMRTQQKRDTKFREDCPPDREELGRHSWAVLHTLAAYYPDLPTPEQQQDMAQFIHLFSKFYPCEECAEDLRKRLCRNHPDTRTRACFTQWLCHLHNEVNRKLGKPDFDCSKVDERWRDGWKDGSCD
Glyco luc inh – blocks N-linked glycosylation in D54 reporter cells | D54 ERlucT glycosylation luciferase reporter, 24 h; percent of 100 nM tunicamycin response | reporter increase, % at 12.5 µM | 360,000 tested, 0.23% active;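 active means mean luciferase reporter signal, scaled so untreated is 0 and the glycosylation-blocking control 100, at or above a set limit in every replicate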;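 further: luciferase carries N-glycosylation sites so blocking glycosylation raises the light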
Each line names hits and unclear results; the compound was inactive in the other large screens. This is one part of a sample in which hits are shown more often than they occur.

O=C(Cc1ccccc1)N/N=C/c1cccs1	none
CC1(C(=O)N/N=C/c2c(F)c(F)c(F)c(F)c2F)CC1(Cl)Cl (stereo not given)	none
O=C(NCCN1CCC(Cc2ccccc2)CC1)C1CCCN(S(=O)(=O)c2cnc[nH]2)C1 (stereo not given)	none
Fc1ccc(-c2nn(-c3ccccc3)cc2CNCc2ccccc2)cc1	none
Nc1c(/C=C2/C=CC(=O)C(O)=C2)c(=O)nc2sc(CC(=O)N3CCOCC3)nn12	none (no result: T cell HTS, ALR H2O2 inh)
COCCN(CC(=O)Nc1cccc(C)c1C)C(=O)C1(c2ccc(Cl)cc2)CCC1	none (no result: ALR H2O2 inh)
Cc1cc2oc(=O)cc(-c3ccccc3)c2c(C)c1-c1ccc(C#N)cc1	none (no result: T cell HTS, ALR H2O2 inh)
Fc1ccc(CNc2ncnc3c2cnn3-c2ccccc2)cc1	none
COc1ccc(C(=O)NCC(c2ccccc2)c2ccccc2)cc1S(=O)(=O)N1CCOCC1	none (no result: T cell HTS, ALR H2O2 inh)
Cc1cccc(NC(=O)CSCC(=O)N2CCCc3ccccc32)c1	none (no result: ALR H2O2 inh)
Clc1cccc(N2CCN(Cc3nnc(-c4ccccc4)o3)CC2)c1	none
CCCCC(=O)Nc1ccnc(-c2cccnc2)n1	ALR H2O2 inh 85
CCOC(=O)c1cc(C(=O)NNC(=O)c2cccc([N+](=O)[O-])c2)c(C)nc1C	none (no result: T cell HTS, ALR H2O2 inh)
Nc1c(N(Cc2ccccc2)C(=O)COc2ccc(F)cc2Cl)c(=O)[nH]c(=O)n1Cc1ccccc1	none (no result: ALR H2O2 inh)
CC(C)C(=O)N(c1ccc2oc(=O)sc2c1)S(=O)(=O)c1ccccc1	ALR H2O2 inh 96
CCOC(=O)[C@H]1[C@H]2COc3ccc(OC)cc3[C@@H]2N2C(=O)c3cc(C)ccc3NC(=O)[C@@]12C	none (no result: T cell HTS, ALR H2O2 inh)
N#C/C(=C\C=C\c1ccccc1[N+](=O)[O-])C(=O)NC1CCCCC1	ALR H2O2 inh 99
CCOc1ccc(-c2cc(C(=O)NN)[nH]n2)cc1	ALR H2O2 inh 99
O[C@H]1CN(CC2CCCCC2)[C@@H](c2ccc(Cl)cc2)C[C@@H]1n1cc(-c2ccc(F)cc2)nn1	none (no result: T cell HTS, ALR H2O2 inh)
O=C(CSc1nc(C2CC2)nc2ccccc12)N1CCc2ccccc21	none (no result: T cell HTS, ALR H2O2 inh)
Cc1ccc(C2C(C#N)=C(N)Oc3n[nH]c(C)c32)cc1 (stereo not given)	none (no result: ALR H2O2 inh)
COc1ccc(NC2CS(=O)(=O)CC2NCc2ccco2)cc1 (stereo not given)	ALR H2O2 inh 99
CC1(C)CC(=O)C(C(C2=C(O)CC(C)(C)CC2=O)c2ccc(Br)s2)C(=O)C1 (stereo not given)	ALR H2O2 inh 98
COc1ccc2c(c1)CCc1c(C(=O)N(C)c3ccccc3)noc1-2	none
N#C/C(=C\c1ccccc1[N+](=O)[O-])C(=O)NC1CCCCC1	none
CN1CCN(Cc2nc3ccccc3c(=O)n2Cc2nc(-c3ccc4ccccc4c3)cs2)CC1	ALR H2O2 inh 98
CC(C)(C)[C@H]1CCC(=O)N([C@H](CSc2ccccc2)Cc2ccccc2)CC1	none
O=C1C=C(c2cccc3c2sc2ccccc23)C[C@@H](c2ccc(Cl)cc2)C1	none
CC(C)(C)c1ccc(C(=O)NNC(=O)c2cccc(Br)c2)cc1	Glyco luc inh 202.8
COc1ccc(/C=N/Nc2ncnc(Cl)c2N)cc1OC	none
OCC1CCCN(C(=S)Nc2ccc(OC(F)F)cc2)C1 (stereo not given)	none
Cc1cc2c(cc1C)NC(C)CC(=O)N2 (stereo not given)	none (no result: T cell HTS, ALR H2O2 inh)
CC(=O)Nc1ccc(OCC(=O)N2CCC(Cc3ccccc3)CC2)cc1	none
Cc1ccc([C@H]2C(C(=O)O)=CC[C@@H](c3ccc(C(C)C)cc3)N2S(=O)(=O)c2ccc(C)cc2)cc1	none
CN(Cc1cnn(-c2ccc(F)cc2)c1)C(=O)[C@H]1O[C@@H](n2ccc(N)nc2=O)[C@H](O)[C@@H]1O	none (no result: T cell HTS, ALR H2O2 inh)
COc1ccc(C(=O)COC(=O)CCN2C(=O)C3CC=CCC3C2=O)c(OC)c1 (stereo not given)	none (no result: T cell HTS, ALR H2O2 inh)
CCn1cc(SCC(=O)Nc2cc(C)on2)c2ccccc21	ALR H2O2 inh 95
CCN(CC)CCCN=Cc1c(-c2ccccc2)[nH]n(-c2nc3ccccc3s2)c1=O	ALR H2O2 inh 98
Cc1ccc2nc(/C(C#N)=C/c3ccc(O)c(O)c3)[nH]c2c1	ALR H2O2 inh 89.0
O=C(CN1CCN(c2ncccn2)CC1)N1CCCc2c1c(=O)oc1ccc(O)cc21	none
CCCCC(=O)Nc1cccc(-c2cn3ccsc3n2)c1	none
Cc1ccccc1NC(NC(=O)c1cccnc1)C(Cl)(Cl)Cl (stereo not given)	none
COC(=O)[C@]1(Cc2ccccc2)N[C@H](c2ccc(-c3cccc(Cl)c3)cc2)[C@@H]2C(=O)N(C)C(=O)[C@@H]21	none
COc1ccc(-c2noc(CN3CCCC(OCc4ccccn4)C3)n2)cc1 (stereo not given)	none (no result: ALR H2O2 inh)
O=C1CSC(=S)N1Cc1cccs1	none (no result: T cell HTS, ALR H2O2 inh)
O=C(Nc1ccccc1N1CCCC1)C1CCN(C(=O)c2ccc(F)cc2)CC1	ALR H2O2 inh 98
CCc1ccc(N(CC(=O)NCc2ccco2)C(=O)CCC(=O)Nc2nccs2)cc1	none
Cc1ccc(NC(=S)Nc2cccc(-c3n[nH]c(=S)o3)c2)cc1	ALR H2O2 inh 88.9
Nc1nc(N2CCN(c3ccc(Cl)cc3)CC2)n[nH]1	ALR H2O2 inh 98.1
CCn1c(SCc2ccc(C(=O)Nc3nccs3)cc2)nnc1-c1ccc(NC(C)=O)cc1	ALR H2O2 inh 98.8
CC1Oc2cc3oc4c(O)c(O)ccc4c(=O)c3c(O)c2C1(C)C (stereo not given)	ALR H2O2 inh 98
COc1ccc(CNc2nc3ccccc3n2C)c(O)c1	none (no result: ALR H2O2 inh)
Cc1nn(C(C)C(=O)NC2CCCCCC2)c(=O)c2nn(-c3ccccc3)c(C)c12 (stereo not given)	none
N#CC1(NC(=O)CSc2nc3ccccc3s2)CCCCC1	ALR H2O2 inh 98
COC(=O)c1cc(CN2CCN(c3ccccc3)CC2)ccc1O	ALR H2O2 inh 98
COC(=O)C1CSC(C(=O)OC)N1C(=O)Nc1ccccc1 (stereo not given)	none (no result: ALR H2O2 inh)
N[C@@H](Cc1ccccc1)C(=O)N1CCC(C(=O)N[C@@H](Cc2c[nH]c3ccccc23)C(=O)O)CC1	none (no result: ALR H2O2 inh)
O=C(Nc1cc(-c2ccccc2)sc1C(=O)O)c1cccc(F)c1	none
Cc1ccc(NC2=C(Cl)C(=O)OC2OC(=O)c2ccc(C)cc2)cc1 (stereo not given)	none
O=C(Cn1cc([N+](=O)[O-])ccc1=O)N1CCc2ccccc2C1	none
C/C(=N/NC(=O)c1nnn(-c2nonc2N)c1CSc1ccc(C)cc1)c1ccncc1	none (no result: T cell HTS, ALR H2O2 inh)
O=C(CSc1nc2c(sc3ccccc32)c(=O)n1CCO)NCc1ccco1	none
O=C(Cc1cccs1)N1CCN=C1SCc1cccc(F)c1	ALR H2O2 inh inconclusive
c1c2c(cc3sc(N4CCCCC4)nc13)OCO2	ALR H2O2 inh 99
CC1=Nc2cc(C(=O)NCC3CCCO3)ccc2Sc2ccc(Br)cc21 (stereo not given)	none (no result: ALR H2O2 inh)
O=S(=O)(c1ccccc1)N1CCN=C1SCc1cccnc1	ALR H2O2 inh 100
CCC(c1nnc(SCC(=O)Nc2ccc(C(=O)Nc3ccccc3OC)cc2)o1)N(C)C (stereo not given)	ALR H2O2 inh 98.6
Cc1ccccc1CSCC(=O)N/N=C/c1cccs1	ALR H2O2 inh 98
Cc1noc(NS(=O)(=O)c2ccc(NC(=O)c3ccc(N(C)C)cc3)cc2)c1C	none
CCOc1cc(/C=C2\C(=O)ON=C2c2ccccc2)cc(Br)c1O	none (no result: ALR H2O2 inh)
Cc1cccc(Nc2nc(-c3ccccn3)cs2)n1	ALR H2O2 inh 89
COc1ccccc1NS(=O)(=O)c1cccc(C(=O)N2CCN(Cc3ccc4c(c3)OCO4)CC2)c1	none
CCOC(=O)C1=C(N)Oc2cc(O)ccc2C1c1cccc([N+](=O)[O-])c1 (stereo not given)	ALR H2O2 inh 85
Cc1[nH]nc2c1C(c1cnn(C)c1)C(C#N)=C(N)O2 (stereo not given)	T cell HTS 59
CCCOC(=O)c1ccc(O)c(OC)c1	none
COCCNc1nc(Oc2ccc(CC(=O)OC)cc2)c2sc(-c3ccccc3)cc2n1	none (no result: T cell HTS, ALR H2O2 inh)
Cc1oc(-c2ccccc2F)nc1CS(=O)(=O)CC(=O)NC1CCCC1	none
CCOC(=O)C1=C(N)Oc2cc(O)ccc2C1c1ccccc1 (stereo not given)	none
